Results as given in the array DNA melting data of Ke et al. (doi:10.1101/2024.01.08.574731).

Legend:
[1] = folding enthalpy; higher = less favourable; fluorescence melt of hairpins on a sequencing array, two-state fit; conditions: sodium 0.088 M
Summary of the method: (§1)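 On a sequenced MiSeq flow cell, library hairpins with annealed Cy3 and quencher oligos were imaged for Cy3 fluorescence in 2.5 °C steps up to 60 °C, in 50 mM Na-HEPES pH 8.0, 25 mM NaCl. Normalisation used pre-quench Cy3 and control constructs. Bootstrapped two-state fits gave melting temperature and folding enthalpy, combined by inverse variance across four replicates and with fitted temperatures raised by 9.35 °C to match UV melts.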

[2] = melting temperature; fluorescence melt of hairpins on a sequencing array, two-state fit, raised by 9.35 °C to match UV melts; conditions: sodium 0.088 M
Summary of the method: as §1

Sequence	folding enthalpy [1] [kcal/mol]	Tm [2] [°C]
GCTTTAGGAAACTAAAGC (((((((....)))))))	-39.1	54.4
GATCCCATGGGGGATC ((((((....))))))	-32.4	60.1
GTAGGTGGAAACACCCAC ((.((((....)))).))	-13.1	34.7
GTTCGACGAAAGTCAAAC (((.(((....))).)))	-21.3	41.7
GCGCTGCGAAAGCTGTGC ((.(.((....)).).))	-34.4	59.5
GATCTACAGTAGATC ((((((...))))))	-38.7	39.3
GATCAGTCCACTGATC ((((((....))))))	-37.6	54.3
GTGTGAGGAAACTCGCAC (((.(((....))).)))	-47	54.3
GATCCTAATCAGGATC ((((((....))))))	-38.6	50.5
GATCCCGTTGGGATC ((((((...))))))	-31.5	64.4
GATCTATATGTAGATC ((((((....))))))	-35.4	45.5
GAGTGCCGAAAGGCCTC (((.(((....))))))	-17.7	56.8
GATCAGCAAGCTGATC ((((((....))))))	-33	58.7
GATCTTAATGAAGATC ((((((....))))))	-27.5	39.5
GCTAGGCGAAAGCCTTGC ((.((((....)))).))	-21.1	61.8
GACGACGCGAAAGCGGTC (((..(((....))))))	-11.5	47
GCGTTGACACGC ((((....))))	-21.2	50.1
GATCACTAGAGTGATC ((((((....))))))	-40.8	56.4
GGCTTGGGAAACTAGGCC (((.(.(....).).)))	-28.4	39.4
GCGTGGATACGC ((((....))))	-28.2	66.6
GTTTGCGGAAACGTAGAC ((.(.((....)).).))	-20.5	30.7
GATCCGGGGCGGATC ((((((...))))))	-37.2	56
GACGGCGAAAGCCCCGTC ((((((....)))..)))	-15.8	42.8
GGCCGCCCGAAAGGGGCC (((..(((....))))))	-15	62

Sequence	folding enthalpy [1] [kcal/mol]	Tm [2] [°C]
GCACTGCGAAAGCAAGGC ((..(((....)))..))	-17.8	47.5
GCTTTAGGAAACTAAGGC ((.((((....)))).))	-27.7	37
GGCTACGAAAGTACAGCC ((((((....)))..)))	-26.9	48
CGCGGAACGTCCGCG ((((((...))))))	-39.5	60.5
GATCTTCATAAGATC ((((((...))))))	-28.4	43.4
GCGTTTTCGAAAGAACGC (((..(((....))))))	-32	49.6
GGCAACGAAAGTTTCGCC ((((((....)))..)))	-19	41.8
GATCGCTTTCGCGATC ((((((....))))))	-38.4	67.4
GACTTAGGAAACTAAGCC (.(((((....))))).)	-21.9	34.2
GGGATAGGAAACTATCCC (((((((....)))))))	-42.8	59.2
GGTAATGGAAACATCACC (((.(((....))).)))	-18.2	30.7
GCGGTCGAAAGACGGCGC ((((((....)))..)))	-31.3	63.9
GCCAGCGAAAGCTCGGC ((((((....))).)))	-28.4	60.8
GGGTCTGGAAACAGGTCC ((..(((....)))..))	-27.8	39.9
GATCGGCGAAAGCCCATC (((.(((....))).)))	-11.2	36.4
GGTAGAGCGAAAGCTACC (((..(((....))))))	-17.3	45.5
GATCCATAGTGGATC ((((((...))))))	-38.1	49.2
GATCCATGGGTGGATC ((((((....))))))	-41.4	54.4
GATTTGACGAAAGTCATC (((..(((....))))))	-8.24	27.3
GTATGCGAAAGCATCTAC ((((((....)))..)))	-11.3	40
GGGCAGTCGAAAGACCCC (((..(((....))))))	-21.6	41.7
GCGGTTCGCCGC ((((....))))	-23.3	64.5
GCCAAAGGAAACTTTGAC (.(((((....))))).)	-21.9	32.3
GCCTACGAAAGTACTGGC ((((((....)))..)))	-24.4	40.2

Sequence	folding enthalpy [1] [kcal/mol]	Tm [2] [°C]
CGTGCGGAAACGCAAACG ((((((....)))..)))	-19.9	45.3
GGCTATGGAAACACAGCC ((((.((....)).))))	-29.9	43.2
GCCAAACGAAAGTTGGC (((.(((....))))))	-34.5	56.8
GTTTTCGGAAACGAGAAC (((.(((....))).)))	-27.4	41.6
GTAGCTCCGAAAGGATAC (((..(((....))))))	-14.6	25.4
GTGATCGGAAACGATCGC (.(((((....))))).)	-36.4	57.6
GTGGGCGAAAGCCCGCAC ((((((....)))..)))	-10.2	58.6
GACTTGAAAAAGTC (((((....)))))	-26.7	44.5
GACACCGGAAACGGTGCC (.(((((....))))).)	-13.4	48.8
GCATTCGAAAGAATGC ((((((....))))))	-28.3	69.2
GGAATCCGAAAGGACTCC (((.(((....))).)))	-26.2	46.3
GATCCCCCATGGGATC ((((((....))))))	-36.5	59.9
GTTACCCGAAAGGGAAC (((.(((....))))))	-17.1	43.7
GCCACGCGAAAGCAGGGC (((..((....))..)))	-23.5	61.6
GAGTTTGGAAACAAATTC ((.((((....)))).))	-28.7	35.8
GCAGGGCGAAAGCCACGC ((..(((....)))..))	-15.2	52.2
GGCTCCGAAAGGAATGCC ((((((....)))..)))	-26.9	51.3
GTTCGCGAAAGCGGTAAC ((((((....)))..)))	-11	30.7
GATCCCCTACGGGATC ((((((....))))))	-35.3	61.9
GGACCCGGAAACGGATCC (((.(((....))).)))	-38.5	49.8
GATGTTGGAAACAACACC (.(((((....))))).)	-15.6	34.8
GCGCGTGGAAACGTGCGC ((((..(....)..))))	-40.5	64.7
CTGTGGAAACACAG (((((....)))))	-19.7	52.1
GTTGCAGGAAACTGCGAC ((.((((....)))).))	-28	53.9

Sequence	folding enthalpy [1] [kcal/mol]	Tm [2] [°C]
GCCGACTCGAAAGAGGGC (((..(((....))))))	-23.1	47.1
GGCGCCCGAAAGGGGCC (((.(((....))))))	-17.2	67.4
GAGAGCCGAAAGGCCTC (((.(((....))))))	-15.6	55.3
GATCAAGTAGTTGATC ((((((....))))))	-31.6	46.7
GCGACTCGAAAGAGCGC (((.(((....))))))	-32.7	60.4
GACGACGAAAGTCCGGTC ((((((....)))..)))	-18	39.3
GATCAGCAACCTGATC ((((((....))))))	-33	46.2
GCTGAGCGAAAGCACAGC ((((.((....)).))))	-35.6	67.8
GTAGCACGAAAGTGTTAC (((.(((....))).)))	-29.2	51.5
GTTATGGGAAACCATAGC (.(((((....))))).)	-24.1	36.9
GCGACAGGAAACTACCGC (((..((....))..)))	-20.5	31.6
GCGGTTGGAAACAGTCGC (((..((....))..)))	-25.3	44.2
GTCTCGGCGAAAGCCGAC (((..(((....))))))	-4.96	35.6
CCTGGGAAACCAGG (((((....)))))	-19.5	55
GCCTAACCGAAAGGTGGC (((..(((....))))))	-23.2	53.2
CGAACGGAAACGTACTCG ((((((....)))..)))	-5.58	15
GTCTATCGAAAGATCGAC (((.(((....))).)))	-40.4	41.4
GCATCCGAAAGGAGATGC ((((((....)))..)))	-33.6	50.1
GGACTCGAAAGAGGCTCC ((((((....)))..)))	-13.3	48.9
GTCTGTACGAAAGTAGAC (((..(((....))))))	-24.2	36.4
GCCCTGCGAAAGCCGGGC ((((.((....)).))))	-32.9	69
